The values that follow come from ChEMBL document CHEMBL1155895, “(9S)-9-(2-hydroxy-4,4-dimethyl-6-oxo-1-cyclohexen-1-yl)-3,3-dimethyl-2,3,4,9-tetrahydro-1H-xanthen-1-one, a selective and orally active neuropeptide Y Y5 receptor antagonist” (J Med Chem, 2008).

pIC50, pKi: −log10 of the molar value.

Data set [1] addresses T1, Neuropeptide Y receptor type 5 (Homo sapiens, UniProt Q15761).
T1 sequence (Q15761 whole entry): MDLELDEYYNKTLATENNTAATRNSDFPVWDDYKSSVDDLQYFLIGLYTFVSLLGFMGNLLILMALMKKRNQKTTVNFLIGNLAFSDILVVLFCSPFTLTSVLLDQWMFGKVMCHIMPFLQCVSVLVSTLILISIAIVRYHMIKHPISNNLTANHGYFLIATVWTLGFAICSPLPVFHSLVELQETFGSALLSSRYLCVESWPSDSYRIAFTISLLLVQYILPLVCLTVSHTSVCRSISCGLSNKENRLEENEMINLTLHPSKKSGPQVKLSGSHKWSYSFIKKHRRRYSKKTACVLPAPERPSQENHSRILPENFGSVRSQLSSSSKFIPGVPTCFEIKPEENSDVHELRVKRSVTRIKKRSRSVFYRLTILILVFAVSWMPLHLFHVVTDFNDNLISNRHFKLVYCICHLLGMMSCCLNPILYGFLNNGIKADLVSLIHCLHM
As to the kind of experiment: Displacement of [125I]PYY from human recombinant neuropeptide Y5 receptor expressed in thymidine kinase deficient […]. It counts as cell-based.

The target in data set [2] is T1, Neuropeptide Y receptor type 5. The experiment in a line: Antagonist activity at human recombinant neuropeptide Y5 receptor expressed in CHO cells coexpressing Gqi5 assessed as inhibition of neuropeptide Y-induced increase in intracellular calcium concentration. It counts as functional, cell-based. Summed up:
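Human recombinant Y5 receptor co-expressed with Gqi5 in CHO cells. Cells stimulated with 100 nM NPY. Antagonism read as inhibition of the NPY-evoked intracellular Ca2+ rise, reported as IC50.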
On the technique in general: Calcium flux is commonly read through the fluorescence of an indicator in the cells.

Data set [3] is described as follows: Fraction unbound in Sprague-Dawley rat plasma at 10 mg/kg, po. It counts as ADME, organism-based. The arrangement: dose 10 mg/kg, route oral.
Data set [4] can be described thus: Ratio of drug level in brain to plasma in Sprague-Dawley rat at 10 mg/kg, po. It counts as ADME, organism-based. Also on record: dose 10 mg/kg, route oral.
Data set [5] in a line: Tmax in Sprague-Dawley rat at 10 mg/kg, po. It is filed as ADME, organism-based. Also on record: dose 10 mg/kg, route oral. Particulars: in vivo. Summed up:
(§1)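 SD rats dosed orally with 10 mg/kg, as either the single enantiomer or the racemate; n = 3 animals per dose. Plasma levels of both enantiomers followed over time to build concentration–time profiles, from which PK parameters were taken.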

Data set [6] in a line: Cmax in Sprague-Dawley rat at 10 mg/kg, po. The following applies: in vivo. It counts as ADME, organism-based. The arrangement: dose 10 mg/kg, route oral. Summed up: as §1
The nature of data set [7]: Half life in Sprague-Dawley rat at 10 mg/kg, po. The arrangement: dose 10 mg/kg, route oral. Particulars: in vivo. It is filed as ADME, organism-based. The procedure, abridged:
as §1

The test system of a further data set is Rattus norvegicus. As to the kind of experiment: Inhibition of D-Trp34-NPY-induced food intake in po dosed Sprague-Dawley rat. It counts as functional, organism-based.
Data set [8] deals with T2, Neuropeptide Y receptor type 1 (Homo sapiens, UniProt P25929).
T2 sequence (P25929 whole entry): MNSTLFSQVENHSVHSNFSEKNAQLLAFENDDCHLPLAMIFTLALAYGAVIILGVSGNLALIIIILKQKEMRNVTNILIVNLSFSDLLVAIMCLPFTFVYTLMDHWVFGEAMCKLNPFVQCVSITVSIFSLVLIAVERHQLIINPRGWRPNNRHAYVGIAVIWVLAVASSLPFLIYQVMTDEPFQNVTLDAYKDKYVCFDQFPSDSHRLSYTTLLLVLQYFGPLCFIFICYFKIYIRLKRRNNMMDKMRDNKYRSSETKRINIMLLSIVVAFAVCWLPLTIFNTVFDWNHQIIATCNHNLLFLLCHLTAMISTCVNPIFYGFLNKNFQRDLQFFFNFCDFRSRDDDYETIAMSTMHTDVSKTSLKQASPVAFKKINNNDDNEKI
The experiment in a line: Inhibition of human neuropeptide Y1 receptor.

Data set [9] deals with T3, Neuropeptide Y receptor type 2 (Homo sapiens, UniProt P49146).
T3 sequence (P49146 whole entry): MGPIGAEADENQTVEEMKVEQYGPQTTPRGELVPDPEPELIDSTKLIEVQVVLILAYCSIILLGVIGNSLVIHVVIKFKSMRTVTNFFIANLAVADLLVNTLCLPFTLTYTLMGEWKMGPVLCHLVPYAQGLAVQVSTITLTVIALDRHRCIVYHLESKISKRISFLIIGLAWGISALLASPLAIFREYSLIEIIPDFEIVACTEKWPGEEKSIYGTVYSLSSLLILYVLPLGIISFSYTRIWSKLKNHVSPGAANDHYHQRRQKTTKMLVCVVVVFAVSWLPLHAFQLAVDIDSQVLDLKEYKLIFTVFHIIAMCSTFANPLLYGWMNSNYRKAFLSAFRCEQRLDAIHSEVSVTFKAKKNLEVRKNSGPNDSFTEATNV
As to the kind of experiment: Inhibition of human neuropeptide Y2 receptor.

Data set [10] has as its target Neuropeptide Y receptor type 4 (Homo sapiens, UniProt P50391). As to the kind of experiment: Inhibition of human neuropeptide Y4 receptor.
The test system of data set [11] is Mus musculus. The experiment in a line: Toxicity in ICR mouse assessed as gross behavioral adverse effects at 150 mg/kg, po. It is filed as organism-based. Also on record: dose 150 mg/kg, route oral. The following applies: in vivo. The procedure, abridged: (§2)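 Mice were given a single oral dose of 150 mg/kg and observed for gross behaviour. The scored signs were psychomotor activity, motor activity, muscle tone, CNS excitation, autonomic responses and reflexes. Deaths were recorded at any time after dosing. This was run as a gross-behaviour screen before the in vivo efficacy studies.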

Data set [12] relates to Mus musculus. As to the kind of experiment: Toxicity in ICR mouse assessed as mortality at 150 mg/kg, po. The arrangement: dose 150 mg/kg, route oral. Particulars: in vivo. It counts as organism-based. Summed up: as §2

Sequence of Neuropeptide Y receptor type 4 (P50391 whole entry): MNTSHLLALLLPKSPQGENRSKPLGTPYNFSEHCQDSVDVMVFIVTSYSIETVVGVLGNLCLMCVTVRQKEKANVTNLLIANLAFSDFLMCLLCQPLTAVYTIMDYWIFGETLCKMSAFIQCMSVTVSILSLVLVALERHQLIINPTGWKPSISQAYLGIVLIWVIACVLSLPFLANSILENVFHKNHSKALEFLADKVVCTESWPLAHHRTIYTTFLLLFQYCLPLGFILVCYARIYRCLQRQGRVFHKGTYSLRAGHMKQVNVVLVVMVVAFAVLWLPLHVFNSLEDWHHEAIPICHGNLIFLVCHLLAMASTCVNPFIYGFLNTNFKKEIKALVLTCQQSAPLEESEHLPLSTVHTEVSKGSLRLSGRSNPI

As usually defined, the pKi is the negative decadic logarithm of the Ki, by convention in mol/L. Consider `CCc1ccc2c(c1)OC1=C(C(=O)CC(C)(C)C1)C2C1=C(O)CC(C)(C)CC1=O` (configuration not stated), for which, in data set [1], the pKi is 7.39.

Take `CC1(C)CC(=O)C(C2C3=C(CC(C)(C)CC3=O)Oc3ccc(Cl)cc32)=C(O)C1` (configuration not stated): the pKi in [1] was 6.71.

As for `CC1CC(=O)C(C2C3=C(CC(C)CC3=O)Oc3ccccc32)=C(O)C1` (configuration not stated), in [1], the pKi is 6.71.

Broadly, the pIC50 is the negative decadic logarithm of the IC50, by convention in mol/L. As a reminder, the fraction unbound is free concentration divided by total concentration. Higher therefore signals much free substance. As a reminder, the Kp is the ratio of the level in a tissue or fluid to that in plasma or blood. On to `CC1(C)CC(=O)C([C@@H]2C3=C(CC(C)(C)CC3=O)Oc3ccccc32)=C(O)C1`, for which the pKi in data set [1] was under 6.00. For the same molecule, in data set [2], the pIC50 is 6.46. Further, the fraction unbound in data set [3] came to 0.1. In addition, the Kp in [4] was 0.1.

Consider `CC1(C)CC(=O)C(C2C3=C(CC(C)(C)CC3=O)Oc3c(F)cccc32)=C(O)C1` (configuration not stated), for which the pKi in [1] is 7.47. For the same molecule, the pIC50 in data set [2] was 7.14.

In the case of `CC1(C)CC(=O)C(C2C3=C(CC(C)(C)CC3=O)Oc3c(Cl)cccc32)=C(O)C1` (configuration not stated), the pKi in [1] is 7.15.

As to `CC1(C)CC(=O)C(C2C3=C(CC(C)(C)CC3=O)Oc3cc(F)ccc32)=C(O)C1` (configuration not stated), in [1], the pKi was 7.54. The pIC50 in data set [2] was 7.20.

For `O=C1CCCC(O)=C1C1C2=C(CCCC2=O)Oc2ccccc21` (configuration not stated), the negative logarithm of the Ki (pKi) in [1] is under 6.00.

For the molecule `O=C1CC2(CCCCC2)CC(O)=C1C1C2=C(CC3(CCCCC3)CC2=O)Oc2ccccc21` (configuration not stated), the negative-log Ki (pKi) in data set [1] is 7.62. The pIC50 in [2] is 6.96.

Usually Tmax stands for the time from dosing to the highest level. A word on the Cmax: it is the maximum level reached in the sampled fluid or tissue. The term half-life denotes how long it takes for the measured level to halve. A higher half-life goes with slow loss. Consider `CC1(C)CC(=O)C([C@H]2C3=C(CC(C)(C)CC3=O)Oc3ccccc32)=C(O)C1`, for which the pKi in data set [1] is 7.85. The pIC50 in data set [2] was 7.47. Moreover, in data set [5], the Tmax was 0.5 h. The same molecule returned a Cmax in [6] of 2500 nM. Moreover, in data set [7], the half-life is 2.7 h. Besides, the fraction unbound in data set [3] turned out to be 0.27. Moreover, the Kp in data set [4] amounted to 0.34. In the data set on Rattus norvegicus, the Activity entry was “Dose-dependent effect”.

Consider `O=C1CC2(CCC2)CC(O)=C1C1C2=C(CC3(CCC3)CC2=O)Oc2ccccc21` (configuration not stated), for which the pKi in [1] is 7.85. Further, in data set [2], the pIC50 is 7.35.

In the case of `COc1cccc2c1C(C1=C(O)CC(C)(C)CC1=O)C1=C(CC(C)(C)CC1=O)O2` (configuration not stated), the pKi in data set [1] is under 6.00.

`COc1ccc2c(c1)C(C1=C(O)CC(C)(C)CC1=O)C1=C(CC(C)(C)CC1=O)O2` (configuration not stated): in data set [1], the pKi is 6.23.

For the molecule `CC1(C)CC(=O)C(C2C3=C(CC(C)(C)CC3=O)Oc3cc(Cl)ccc32)=C(O)C1` (configuration not stated), the negative logarithm of the Ki (pKi) in data set [1] is 7.47. Besides, the pIC50 in data set [2] is 7.09.

Consider `COc1cccc2c1OC1=C(C(=O)CC(C)(C)C1)C2C1=C(O)CC(C)(C)CC1=O` (configuration not stated), for which the negative logarithm of the Ki (pKi) in [1] was 5.66.

For `O=C1CC2(CCCC2)CC(O)=C1C1C2=C(CC3(CCCC3)CC2=O)Oc2ccccc21` (configuration not stated), in [1], the pKi is 7.77. Further, in data set [2], the pIC50 is 7.24.

In the case of `COc1ccc2c(c1)OC1=C(C(=O)CC(C)(C)C1)C2C1=C(O)CC(C)(C)CC1=O` (configuration not stated), in [1], the negative-log Ki (pKi) was 7.03.

On to `CC1(C)CC(=O)C(C2C3=C(CC(C)(C)CC3=O)Oc3ccc(F)cc32)=C(O)C1` (configuration not stated), for which the pKi in [1] is 7.09.

As to `Cc1ccc2c(c1)OC1=C(C(=O)CC(C)(C)C1)C2C1=C(O)CC(C)(C)CC1=O` (configuration not stated), in data set [1], the pKi is 7.44. The pIC50 in data set [2] was 6.95.

As for `CC1(C)CC(=O)C(C2C3=C(CC(C)(C)CC3=O)Oc3ccccc32)=C(O)C1` (racemic), the pKi in data set [1] is 7.48. Further, the pIC50 in data set [2] was 7.21; in data set [8], under 5.00; in data set [9], under 5.00; in [10] it was under 5.00. Also, the Tmax in data set [5] was 1 h. In [6], the Cmax was 2400 nM. This molecule gave a half-life in [7] of 5.2 h. For the same molecule, the figures for the Activity entry in the data set with Mus musculus [11], with Mus musculus [12] and in the data set on Rattus norvegicus were “Non-toxic”, “Non-toxic” and “Dose-dependent effect”, respectively.

For the molecule `CCOc1ccc2c(c1)OC1=C(C(=O)CC(C)(C)C1)C2C1=C(O)CC(C)(C)CC1=O` (configuration not stated), the pKi in data set [1] was 6.08.

As for `CCC1(CC)CC(=O)C(C2C3=C(CC(CC)(CC)CC3=O)Oc3ccccc32)=C(O)C1` (configuration not stated), the pKi in data set [1] was 7.70. The pIC50 in [2] was 7.05.

In the case of `CC1(C)CC(=O)C(C2C3=C(CC(C)(C)CC3=O)Oc3cc(Br)ccc32)=C(O)C1` (configuration not stated), in data set [1], the pKi was 7.44. Besides, in [2], the pIC50 was 7.09.
